Data: ChEMBL document CHEMBL1126060, “Spiropiperidines as high-affinity, selective sigma ligands” (J Med Chem, 1992)

Molecular target: D(2) dopamine receptor (Rattus norvegicus, UniProt P61169)
Test: In vitro for the binding affinity against dopamine receptor D2 by using [3H](-)-sulpiride as radioligand in rat striatum.
Format: tissue-based
Method in brief: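 Displacement of [³H]-(-)-sulpiride from rat striatal homogenates. Values are reported as -log₁₀(IC₅₀), the mean of two to three independent determinations. Values without error limits are the mean of two independent experiments.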

Chain of D(2) dopamine receptor (P61169 whole entry): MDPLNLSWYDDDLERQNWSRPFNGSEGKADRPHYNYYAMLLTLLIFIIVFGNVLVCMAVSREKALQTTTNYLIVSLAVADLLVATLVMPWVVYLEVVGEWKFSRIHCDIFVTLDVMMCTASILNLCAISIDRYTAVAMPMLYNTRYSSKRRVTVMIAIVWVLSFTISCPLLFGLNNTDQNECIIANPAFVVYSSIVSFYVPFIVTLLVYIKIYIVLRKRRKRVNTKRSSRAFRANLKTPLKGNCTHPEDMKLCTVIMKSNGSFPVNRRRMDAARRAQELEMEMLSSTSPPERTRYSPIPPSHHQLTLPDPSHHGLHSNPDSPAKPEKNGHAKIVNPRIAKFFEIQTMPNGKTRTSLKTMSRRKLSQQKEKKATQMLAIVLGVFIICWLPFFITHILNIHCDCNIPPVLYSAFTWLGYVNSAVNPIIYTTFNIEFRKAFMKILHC

IC50 | Structure (SMILES)
0.174 µM | Cc1ccc(CN2CCC3(CCCc4ccccc43)CC2)cc1
2.04 µM | CCCCCCN1CCC2(CCCc3ccccc32)CC1
0.617 µM | COc1ccc(CN2CCC3(CCc4ccccc43)CC2)cc1
17 µM | CC(C)=CCN1CCC2(CCc3ccccc32)CC1
5.5 µM | CCCCCCN1CCC2(CCc3ccccc32)CC1
5.5 µM | CC(C)=CCN1CCC2(CCCc3ccccc32)CC1
2.51 µM | CCCCN1CCC2(CCCCc3ccccc32)CC1
0.12 µM | COc1ccc(CN2CCC3(CCCc4ccccc43)CC2)cc1
6.61 µM | c1ccc2c(c1)CCC21CCN(CC2CCCCC2)CC1

Structure (SMILES) | IC50
c1ccc2c(c1)CCCC21CCN(CC2CCCCC2)CC1 | 1.95 µM
CCCCN1CCC2(CCCc3ccccc32)CC1 | 11 µM
c1ccc(CN2CCC3(CCc4ccccc43)CC2)cc1 | 0.891 µM
CCCCN1CCC2(CCc3ccccc32)CC1 | 3.98 µM
c1ccc(CN2CCC3(CCCCc4ccccc43)CC2)cc1 | 3.72 µM
